Test results from ChEMBL document CHEMBL1135626, “Imidazole inhibitors of cytokine release: probing substituents in the 2 position” (J Med Chem, 2002).

What was measured:
[1] = target: Mitogen-activated protein kinase 14 (Homo sapiens, UniProt Q16539); assay: Inhibition of Mitogen-activated protein kinase p38 (P38 MAPK)
[2] = Inhibition of the release of tumor necrosis factor alpha from peripheral blood mononuclear cells; format: functional; settings: Homo sapiens
In short: (§1)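 PBMC isolated from healthy donor blood by density gradient centrifugation, ~10⁶ cells/mL, preincubated 15 min (37 °C, 5% CO2) with compounds in DMSO (1% final), then LPS 1µg/mL (E. coli 026:B6) for 4 h. Supernatant IL-1β and TNF-α by ELISA after ice stop and centrifugation. IC50 from semilog plot of % reduction vs control, 10^-4–10^-8 M; at least duplicate.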

Homo sapiens [3] = species: Homo sapiens; assay: Ability to inhibit the release of tumor necrosis factor alpha (TNF-alpha) from whole blood; format: functional
In short: (§2)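 Human whole blood preincubated 15 min (37 °C, 5% CO2) with compounds in Cremophor EL/ethanol 70:30 (1% final), then stimulated 4 h with 1µg/mL LPS (E. coli 026:B6). Reaction stopped on ice, samples centrifuged, supernatant IL-1β and TNF-α measured by ELISA. IC50 read from semilog plot of % reduction vs control over 10^-4–10^-8 M; at least duplicate.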

[4] = Inhibition of the release of interleukin-1-beta from peripheral blood mononuclear cells; format: functional; settings: Homo sapiens; in short: as §1
Homo sapiens [5] = species: Homo sapiens; assay: Ability to inhibit the release of interleukin-1-beta (IL-1 beta) from whole blood; format: functional; in short: as §2

Mitogen-activated protein kinase 14, sequence (Q16539 whole entry): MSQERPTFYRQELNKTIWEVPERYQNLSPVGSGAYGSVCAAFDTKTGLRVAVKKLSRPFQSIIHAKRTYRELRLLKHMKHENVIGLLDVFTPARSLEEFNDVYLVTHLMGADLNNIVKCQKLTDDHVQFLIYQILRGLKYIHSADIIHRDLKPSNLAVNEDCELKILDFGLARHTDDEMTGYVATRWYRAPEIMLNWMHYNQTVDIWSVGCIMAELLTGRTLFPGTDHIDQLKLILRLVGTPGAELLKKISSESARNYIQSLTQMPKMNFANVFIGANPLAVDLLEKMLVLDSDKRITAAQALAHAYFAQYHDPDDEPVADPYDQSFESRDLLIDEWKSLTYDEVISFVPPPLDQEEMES

Row | SMILES | IC50 [1] | IC50 [2] | IC50 (Homo sapiens [3]) | IC50 [4] | IC50 (Homo sapiens [5])
1 | C[S+]([O-])c1ccc(CSc2nc(-c3ccc(F)cc3)c(-c3ccncc3)[nH]2)cc1 (configuration not stated) | 4 µM | 1.1 µM | 20.3 µM | 0.38 µM | 2.78 µM
2 | CSc1nc(-c2ccncc2)c(-c2ccc(F)cc2)[nH]1 | 0.63 µM | 0.9 µM | 4.2 µM | 0.044 µM | 1.2 µM
3 | CS(=O)(=O)c1ccc(CSc2nc(-c3ccc(Cl)cc3)c(-c3ccncc3)[nH]2)cc1 |  | 6.1 µM |  | 0.32 µM | 
4 | CSc1ccc(CSc2nc(-c3ccc(Br)cc3)c(-c3ccncc3)[nH]2)cc1 |  | 12.9 µM |  | 2.4 µM | 
5 | C[S+]([O-])c1cc(Cl)cc(CSc2nc(-c3ccc(F)cc3)c(-c3ccncc3)[nH]2)c1O (configuration not stated) |  | 28 µM |  | 4.4 µM | 
6 | C[S+]([O-])c1ccc(CSc2nc(-c3ccc(F)cc3)c(-c3cccnc3)[nH]2)cc1 (configuration not stated) |  | > 100 µM |  | 98 µM | 
7 | C[S+]([O-])c1ccc(O)c(CSc2nc(-c3ccc(F)cc3)c(-c3ccncc3)[nH]2)c1 (configuration not stated) |  | 5.8 µM | 103 µM | 1 µM | 13 µM
8 | CSc1ccc(CSc2nc(-c3ccc(Cl)cc3)c(-c3ccncc3)[nH]2)cc1 |  | 14 µM |  | 2.2 µM | 
9 | Fc1ccc(-c2[nH]c(SCc3ccccc3)nc2-c2ccncc2)cc1 | 35 µM | 3.5 µM |  | 0.3 µM | 
10 | C[S+]([O-])c1cc(CSc2nc(-c3ccncc3)c(-c3ccc(F)cc3)[nH]2)ccc1O (configuration not stated) | 3.4 µM | 5 µM | 9 µM | 2.3 µM | 12.1 µM
11 | CSc1cc(CSc2nc(-c3ccncc3)c(-c3ccc(F)cc3)[nH]2)ccc1O | 3.8 µM | 1.1 µM |  | 0.28 µM | 
12 | CSc1cc(Cl)cc(CSc2nc(-c3ccc(F)cc3)c(-c3ccncc3)[nH]2)c1O |  | 13.3 µM |  | 0.64 µM | 
13 | Oc1cccc(CSc2nc(-c3ccc(F)cc3)c(-c3ccncc3)[nH]2)c1 |  | 5.4 µM |  | 0.31 µM | 
14 | Oc1ccc(CSc2nc(-c3ccncc3)c(-c3ccc(F)cc3)[nH]2)cc1 | 5.7 µM | 6.8 µM |  | 0.37 µM | 
15 | N#CCSc1nc(-c2ccncc2)c(-c2ccc(F)cc2)[nH]1 |  | 2.3 µM |  | < 0.1 µM | 
16 | CS(=O)(=O)c1ccc(CSc2nc(-c3ccccc3)c(-c3ccncc3)[nH]2)cc1 |  | 8 µM |  | 1.7 µM | 
17 | C[S+]([O-])c1cccc(CSc2nc(-c3ccncc3)c(-c3ccc(F)cc3)[nH]2)c1 (configuration not stated) | 2.1 µM | 23.5 µM | 33.5 µM | 1 µM | 4.1 µM
18 | C[S+]([O-])c1ccc(CSc2nc(-c3ccccc3)c(-c3ccncc3)[nH]2)cc1 (configuration not stated) | 12 µM | 4.3 µM |  | 0.84 µM | 
19 | CS(=O)(=O)c1ccc(CSc2nc(-c3ccc(F)cc3)c(-c3ccncc3)[nH]2)cc1 |  | 2.5 µM | 28.8 µM | 0.33 µM | 2.9 µM

Row | SMILES | IC50 [1] | IC50 [2] | IC50 (Homo sapiens [3]) | IC50 [4] | IC50 (Homo sapiens [5])
20 | Fc1ccc(-c2[nH]c(SCCc3ccccc3)nc2-c2ccncc2)cc1 |  | 23.5 µM |  | 0.64 µM | 
21 | Fc1ccc(-c2[nH]c(SCC3CCCCC3)nc2-c2ccncc2)cc1 |  | 33.8 µM |  | 0.24 µM | 
22 | Fc1ccc(-c2[nH]c(SCc3cccc4ccccc34)nc2-c2ccncc2)cc1 |  | 8.8 µM |  | 0.82 µM | 
23 | CSc1ccccc1CSc1nc(-c2ccc(F)cc2)c(-c2ccncc2)[nH]1 |  | 18.3 µM |  | 6.7 µM | 
24 | CSc1ccc(O)c(CSc2nc(-c3ccc(F)cc3)c(-c3ccncc3)[nH]2)c1 |  | 5.1 µM |  | 0.74 µM | 
25 | Fc1ccc(-c2[nH]c(SCCCc3ccccc3)nc2-c2ccncc2)cc1 |  | 16 µM |  | 0.47 µM | 
26 | CSc1ccc(CSc2nc(-c3ccc(F)cc3)c(-c3ccncc3)[nH]2)cc1 |  | 4.9 µM |  | 0.67 µM | 
27 | Fc1ccc(-c2[nH]c(/C=C/c3ccccc3)nc2-c2ccncc2)cc1 |  | 6.5 µM |  | 0.13 µM | 
28 | C[S+]([O-])c1ccc(CCSc2nc(-c3ccncc3)c(-c3ccc(F)cc3)[nH]2)cc1 (configuration not stated) | 1.5 µM | 7.3 µM |  | 0.5 µM | 
29 | CSc1ccc(CSc2nc(-c3ccccc3)c(-c3ccncc3)[nH]2)cc1 |  | 17.1 µM |  | 72.5 µM | 
30 | C[S+]([O-])c1ccc(CSc2nc(-c3ccc(Br)cc3)c(-c3ccncc3)[nH]2)cc1 (configuration not stated) | 3.8 µM | 7.8 µM |  | 0.82 µM | 
31 | CSc1cccc(CSc2nc(-c3ccncc3)c(-c3ccc(F)cc3)[nH]2)c1 | 2.3 µM | 12 µM |  | 0.55 µM | 
32 | C[S+]([O-])c1ccc(CSc2nc(-c3ccc(Cl)cc3)c(-c3ccncc3)[nH]2)cc1 (configuration not stated) | 1.4 µM | 3.1 µM |  | 0.32 µM | 
33 | CS(=O)(=O)c1ccc(CSc2nc(-c3ccc(Br)cc3)c(-c3ccncc3)[nH]2)cc1 |  | 7.3 µM |  | 0.64 µM | 
34 | C[S+]([O-])c1ccccc1CSc1nc(-c2ccc(F)cc2)c(-c2ccncc2)[nH]1 (configuration not stated) |  | 15 µM | 47.5 µM | 0.9 µM | 4 µM
35 | C[S+]([O-])c1ccc(CCCSc2nc(-c3ccc(F)cc3)c(-c3ccncc3)[nH]2)cc1 (configuration not stated) | 0.75 µM | 3.6 µM |  | 0.18 µM | 
36 | Oc1ccccc1CSc1nc(-c2ccc(F)cc2)c(-c2ccncc2)[nH]1 |  | 24.8 µM |  | 0.44 µM | 
37 | Fc1ccc(-c2[nH]c(CCc3ccccc3)nc2-c2ccncc2)cc1 | 0.69 µM | 5.4 µM |  | 0.14 µM | 
